Source: PubChem
NOD2-RIPK2 inh: inhibitors of human NOD2-RIPK2 interaction; CHO BLA complementation NOD2-RIPK2, CCF4 ratio; inhibition, % at 4.98 µM; 360,000 compounds, 0.38% hits; AID 624267; O43353; in the data active = inhibition above about 21%;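 also: 0% = vehicle only and 100% = reference blocker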
XBP1 UPR activ: activators of adaptive arm of unfolded protein response (XBP1) | activation, % at 20 µM | CHO-XBP1 luciferase reporter, IRE1-XBP1 UPR activation, luminescence; percent of tunicamycin response, DMSO as zero | 330,000 compounds, 0.33% hits;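 active = versus positive control, 20 µM dose yields 30% or more activation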;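 also: 100% = tunicamycin at 10 µg/mL and 0% = DMSO only wells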
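Material: CHO cell line with stable XBP1 luciferase reporter; buffer or medium: F12 medium containing 10% fetal bovine serum; compound: single point, 20 µM final compound, 1% DMSO; incubation: 6 h treatment, 37 °C; measured by: glow luminescence from Steady-Glo reagent; evaluation: activation, % of tunicamycin; control set: tunicamycin high, DMSO low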
CHOP inhibitor: inhibitors of CHOP induction in ER stress response. 220,000 compounds, 3.8% hits. inhibition, % at 10 µM. AID 2732. CHO-K1 CHOP-promoter luciferase, tunicamycin-induced, 15-18 h;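 active = compounds that reduced the stress-induced luciferase reporter signal by more than about 70% of percent inhibition, limit read from the data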;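 also: 0% = tunicamycin plus vehicle and 100% = wells without tunicamycin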
TLR4-MyD88 BLA: TLR4-MyD88 interaction inhibition in cells; O00206+Q99836; HeLa CL3-4 TLR4/MyD88 BLA complementation, FRET ratio; 200,000 compounds, 0.18% hits; inhibition, % at 8.4 µM; in the data active = inhibition above about 25%;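 also: 0% = vehicle and 100% = reference inhibitor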
Target sequence (O00206 whole entry, looked up): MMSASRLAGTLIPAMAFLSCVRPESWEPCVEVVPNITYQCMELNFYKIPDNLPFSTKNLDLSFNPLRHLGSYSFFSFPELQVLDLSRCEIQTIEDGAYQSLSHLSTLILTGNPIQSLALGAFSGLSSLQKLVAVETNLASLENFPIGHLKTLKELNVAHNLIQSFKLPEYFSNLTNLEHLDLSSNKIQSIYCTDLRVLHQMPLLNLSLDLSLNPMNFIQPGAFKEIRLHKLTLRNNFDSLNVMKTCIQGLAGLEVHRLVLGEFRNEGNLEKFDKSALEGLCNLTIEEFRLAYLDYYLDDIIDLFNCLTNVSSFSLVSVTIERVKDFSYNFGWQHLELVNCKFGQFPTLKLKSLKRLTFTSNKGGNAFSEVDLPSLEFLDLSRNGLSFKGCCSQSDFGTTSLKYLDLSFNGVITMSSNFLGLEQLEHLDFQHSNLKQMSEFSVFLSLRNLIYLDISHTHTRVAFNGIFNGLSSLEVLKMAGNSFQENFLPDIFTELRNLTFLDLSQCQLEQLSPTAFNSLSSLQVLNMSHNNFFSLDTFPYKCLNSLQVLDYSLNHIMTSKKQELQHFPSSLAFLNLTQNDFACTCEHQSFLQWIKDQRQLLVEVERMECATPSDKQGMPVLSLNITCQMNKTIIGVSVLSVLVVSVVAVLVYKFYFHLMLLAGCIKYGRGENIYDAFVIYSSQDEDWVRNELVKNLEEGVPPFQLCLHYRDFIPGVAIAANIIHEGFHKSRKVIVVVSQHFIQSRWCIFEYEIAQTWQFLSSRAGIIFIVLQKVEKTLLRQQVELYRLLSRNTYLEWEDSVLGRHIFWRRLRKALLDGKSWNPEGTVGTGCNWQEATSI
Target sequence (Q99836 whole entry, looked up): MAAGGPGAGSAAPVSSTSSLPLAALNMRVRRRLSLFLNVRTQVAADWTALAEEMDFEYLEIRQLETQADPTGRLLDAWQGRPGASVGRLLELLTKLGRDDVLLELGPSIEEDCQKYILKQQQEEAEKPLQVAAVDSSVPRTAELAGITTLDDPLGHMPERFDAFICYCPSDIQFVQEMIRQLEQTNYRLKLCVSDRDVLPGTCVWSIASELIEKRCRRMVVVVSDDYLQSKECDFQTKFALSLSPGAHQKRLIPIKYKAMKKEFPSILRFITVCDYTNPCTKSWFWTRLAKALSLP
TLR9-MyD88 block: inhibitors of human TLR9-MyD88 binding; 340,000 compounds, 0.21% hits; Q9NR96+Q99836; CHO BLA complementation TLR9-MyD88, CCF4 FRET ratio; AID 504734; inhibition, % at 4.98 µM;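 active = inhibition above the mean over all tested compounds plus 3 SD, cut at about 21% in these data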;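 also: 0% = DMSO only wells and 100% = clavulanate BLA inhibitor control wells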
CHOP UPR activ: apoptotic UPR (CHOP) activation; CHO-CHOP luciferase reporter, luminescence; percent of tunicamycin response over DMSO baseline; activation, % at 10 µM; 330,000 compounds, 0.34% hits;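 active = at 10 µM dose, activation of 40% or more, normalized to positive control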;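 also: 100% = tunicamycin at 10 µg/mL and 0% = DMSO alone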
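Assay system: CHO-CHOP cells, stable luciferase reporter of PERK-eIF2a-CHOP signalling / Buffer or medium: F12 plus 10% serum / Compound dosing: one dose, 10 µM in 0.5% DMSO / Times: 6 h compound treatment, 37 °C / Technique: luciferase luminescence / Read-out: % reporter activation, DMSO baseline versus tunicamycin full activation / Benchmarks: tunicamycin and DMSO controls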
* marks the source's active call; other numbers are inactive results; · = no result shown. Only a selection was taken, and hits are over-represented in it overall.

SMILES	NOD2-RIPK2 inh	XBP1 UPR activ	CHOP inhibitor	TLR4-MyD88 BLA	TLR9-MyD88 block	CHOP UPR activ
O=C(CCN1C(=O)/C(=C/C=C/c2ccccc2)SC1=S)Nc1ccccn1	-4	9	85*	3	0	9
CCCCN=CC1=C(O)CC(c2ccccc2)CC1=O (stereo not drawn)	-7	1	-5	-7	-8	4
CCOC(=O)c1c(C)[nH]c(O)c1C=Nc1ccc(C(F)(F)F)cc1	-1	0	82*	6	6	6
C(=N\n1cnnc1)/c1cccc(Oc2ccccc2)c1	0	-3	29	2	4	2
CCCCCn1c(Sc2nc3ccccc3s2)nc2c1c(=O)[nH]c(=O)n2C	-2	8	76*	18	-4	0
Cc1ccc(C)c(Oc2cc(NC(=O)CCCn3nc(C)c([N+](=O)[O-])c3C)cc([N+](=O)[O-])c2)c1	4	-2	80*	5	3	12
COc1ccccc1N1CCN(/N=C/C=C\c2ccccc2[N+](=O)[O-])CC1	-4	1	4	-2	-14	1
Cc1ccc(-n2c(C)cc(/C=c3/sc4nc5ccccc5n4c3=O)c2C)cc1	·	-14	85*	11	·	-9
COc1ccc(S(=O)(=O)/N=C2/C=CC(=O)C(C)=C2C)cc1	-11	-2	82*	-8	4	-1
O=C(Nc1ccc2cn[nH]c2c1)c1c(Cl)cccc1Cl	-12	2	43	-11	-12	-2
CCc1nnc(NC(=O)CSc2nc3c(c(=O)n2C)SC(C)C3)s1 (stereo not drawn)	-7	1	23	-8	-2	0
COc1ccc(OC)c(S(=O)(=O)N2CCCC2C(=O)NC(C)c2ccccc2)c1 (stereo not drawn)	-14	-2	·	·	5	-1
O=C1NN=C(c2ccc(Br)cc2)CC1c1ccc(Cl)cc1 (stereo not drawn)	-7	0	91*	9	-7	1
NS(=O)(=O)c1ccc(NC(=S)N2CCN(Cc3ccc(Cl)c(Cl)c3)CC2)cc1	-6	-3	32	-7	·	-1
C=CCN1C(=O)/C(=C2/Sc3ccc(OC)cc3N2C)SC1=Nc1ccccc1	-15	10	74*	-5	8	1
CC12CCC(c3nnc(SCc4ccc(Cl)cc4)nc31)C2(C)C (stereo not drawn)	-3	-1	74*	8	-2	-1
COCCNC(=O)c1cc(-c2ccccc2)sc1N	-15	·	·	·	·	·
Cc1cc(C(=O)N/N=C/c2cc(Br)cc(Br)c2OC(=O)c2cccc(F)c2)n[nH]1	-4	2	92*	-16	-15	-1
COc1cccc(NC(=O)CN(C)C(=O)c2ccc(-c3ccc(Cl)cc3)o2)c1	-2	2	·	·	4	2
CN1C(=O)CSC1=NC12CC3CC(CC(C3)C1)C2	-2	-4	73*	-2	4	0
Nc1sc2c(c1C(=O)NC1CC1)CCCC2	-1	-1	·	·	-4	2
CCCCn1c(O)c(/C=C/C=C/C=Nc2ccccc2)sc1=S	2	7	-3	10	6	0
COC(=O)c1sccc1NC(=O)Nc1cccc(Cl)c1Cl	-1	3	84*	6	8	0
CCOc1ccc(NC(=O)C2CCCN(S(=O)(=O)c3ccc4c(c3)C(C)(C)C(=O)N4C)C2)cc1 (stereo not drawn)	-7	·	·	·	·	·
CCN(CC)c1nc(Oc2ccc(C(=O)OC)cc2)nc(N2CCOCC2)n1	1	-1	85*	4	-9	1
SMILES	NOD2-RIPK2 inh	XBP1 UPR activ	CHOP inhibitor	TLR4-MyD88 BLA	TLR9-MyD88 block	CHOP UPR activ
Cn1c(CNC(=O)c2ccccc2F)nnc1SCC(=O)c1ccccc1	4	-4	·	·	13	1
Cc1ccn2c(C(=O)CSc3ccccc3Cl)c(C)nc2c1	6	4	73*	1	4	4
CCC(C(=O)OCC(=O)Nc1cc(Cl)cc(Cl)c1)c1ccccc1 (stereo not drawn)	-16	-3	92*	5	1	-2
Cc1ccn(C(C)CC(=O)Nc2ccc(-c3ccno3)cc2)n1 (stereo not drawn)	-5	-6	·	·	-1	1
Cn1nc(C2CC2)cc1NC(=O)C1(C)CCN1C(=O)CC(c1ccccc1)c1ccccc1 (stereo not drawn)	-14	·	·	·	·	·
COC(=O)/C(=C\c1ccc([N+](=O)[O-])o1)NC(=O)c1ccccc1	-4	-2	-10	-10	-13	2
O=C(CSCCNS(=O)(=O)c1ccccc1)Nc1ccccc1	0	-3	74*	-12	9	0
O=C(c1ccccc1)c1ccc(OCCn2cnc3ccccc3c2=O)cc1	0	-3	22	-9	-7	-1
COc1ccc(/C=C(/C(=O)Nc2ccccc2C(=O)NC(C)C)c2ccccc2)cc1	-11	1	74*	1	4	0
NS(=O)(=O)c1ccc(NCc2cc(Cl)ccc2OCc2ccccc2F)cc1	4	1	70*	5	3	2
C/C(CC(=O)Nc1ccc(N(C)C)cc1)=N\NC(=O)c1ccc([N+](=O)[O-])cc1Cl	2	0	40	-5	2	1
Cc1ccc(Oc2cc(NC(=O)CCCn3nc([N+](=O)[O-])cc3C)cc([N+](=O)[O-])c2)cc1	15	0	73*	-8	3	2
CCCCCCN1C[C@H](n2cc(C3CC3)nn2)[C@@H](O)C[C@@H]1c1ccccc1	6	·	·	·	-5	·
NC(COCc1ccccc1)c1csc(NC(=O)Nc2cccc(C(F)(F)F)c2)n1 (stereo not drawn)	11	·	·	·	·	·
COc1ccc(CCC(C)Nc2ccc(F)cc2)cc1 (stereo not drawn)	-1	-3	88*	-11	0	-2
O=C(Nc1ccc(N2CCCC2)c(S(=O)(=O)Nc2cccc(C(F)(F)F)c2)c1)c1cccs1	-4	-3	90*	-17	-7	-2
CCOC(=O)C1CCN(S(=O)(=O)c2ccc(Br)c(OCC)c2)CC1	3	-1	88*	4	1	1
COc1ccc(C(C(=O)NC2CCCC2)N(C(=O)c2snc(-c3ccc(F)cc3)c2N)c2ccc(F)cc2)cc1 (stereo not drawn)	4	7	47	6	0	7
COc1ccc(-c2cc(-c3c(O)c(OC)c4occc4c3OC)[nH]n2)cc1	1	2	86*	-3	5	3
